Measured values as given in ChEMBL document CHEMBL4411269, “Required Immunoproteasome Subunit Inhibition Profile for Anti-Inflammatory Efficacy and Clinical Candidate KZR-616 ((2 S,3 R)- N-(( S)-3-(Cyclopent-1-en-1-yl)-1-(( R)-2-methyloxiran-2-yl)-1-oxopropan-2-yl)-3-hydroxy-3-(4-methoxyphenyl)-2-(( S)-2-(2-morpholinoacetamido)propanamido)propenamide)” (J Med Chem, 2018).
≈ marks a conversion by molar mass, not a printed value. Calls of active or inactive are those of the source. No cut-off for these calls is given here.

Legend:
[1] = target: T1, Proteasome subunit beta type-5 (Mus musculus, UniProt O55234); assay: Inhibition of 20S proteosome beta 5 in mouse A20 cells by ELISA; format: cell-based
T1 sequence (O55234 whole entry): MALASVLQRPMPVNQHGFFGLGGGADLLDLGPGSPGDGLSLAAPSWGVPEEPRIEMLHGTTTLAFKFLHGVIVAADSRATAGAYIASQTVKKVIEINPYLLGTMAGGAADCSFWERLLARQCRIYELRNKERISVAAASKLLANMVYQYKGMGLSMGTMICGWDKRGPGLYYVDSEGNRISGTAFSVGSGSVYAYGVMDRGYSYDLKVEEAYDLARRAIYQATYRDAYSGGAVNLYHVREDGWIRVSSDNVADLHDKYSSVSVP

[2] = Solubility of the compound in phosphate buffer at pH 7.2 at 10 mg/ml after 24 hrs by HPLC-UV method; format: physicochemical
In short: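 Compound shaken at a target 10 mg/mL in 50 mM potassium phosphate buffer for 24 h at 25 °C, then centrifuged at 15 000 rpm for 15 min. Supernatant diluted 100-fold in DMSO and quantified by HPLC-UV (220/254/280 nm) against a three-level DMSO standard curve, in duplicate.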

[3] = target: T2, Proteasome subunit beta type-8 (Mus musculus, UniProt P28063); assay: Inhibition of LMP7 in mouse A20 cells by ELISA; format: cell-based
T2 sequence (P28063 whole entry): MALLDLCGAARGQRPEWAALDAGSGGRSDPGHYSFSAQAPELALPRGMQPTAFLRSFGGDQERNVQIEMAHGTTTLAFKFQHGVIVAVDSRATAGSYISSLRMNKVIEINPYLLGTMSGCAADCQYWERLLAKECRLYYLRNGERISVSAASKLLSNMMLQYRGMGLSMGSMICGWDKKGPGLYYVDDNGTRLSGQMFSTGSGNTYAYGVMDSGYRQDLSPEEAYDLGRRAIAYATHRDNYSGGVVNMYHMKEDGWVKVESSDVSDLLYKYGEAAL
In short: (§1)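 Mouse A20 B-cell lymphoma cell lysate (1 mg/mL, hypotonic 20 mM Tris pH 8, 5 mM EDTA) treated with serially diluted compound for 1 h at 25 °C. Then 5 μM biotinylated active-site probe for 2 h at 25 °C, guanidine denaturation and streptavidin bead capture. Subunit-specific antibody and HRP chemiluminescence, signal normalized to protein, IC50 from percent activity versus DMSO controls.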

[4] = target: T3, Proteasome subunit beta type-10 (Mus musculus, UniProt O35955); assay: Inhibition of MECL1 in mouse A20 cells by ELISA; format: cell-based; in short: as §1
T3 sequence (O35955 whole entry): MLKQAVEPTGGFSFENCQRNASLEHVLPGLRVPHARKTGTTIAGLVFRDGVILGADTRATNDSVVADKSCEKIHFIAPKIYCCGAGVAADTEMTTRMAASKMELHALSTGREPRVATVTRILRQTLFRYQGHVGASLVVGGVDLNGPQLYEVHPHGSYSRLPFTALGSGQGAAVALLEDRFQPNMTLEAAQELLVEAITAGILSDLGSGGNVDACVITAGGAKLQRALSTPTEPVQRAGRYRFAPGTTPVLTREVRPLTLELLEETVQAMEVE

[5] = target: Proteasome subunit beta type-2 (Mus musculus, UniProt Q9R1P3); assay: Inhibition of 20S proteosome beta 2 in mouse A20 cells by ELISA; format: cell-based
[6] = target: T4, Proteasome subunit beta type-9 (Homo sapiens, UniProt P28065); assay: Inhibition of LMP2 in human MOLT4 cells by ELISA; format: cell-based
T4 sequence (P28065 whole entry): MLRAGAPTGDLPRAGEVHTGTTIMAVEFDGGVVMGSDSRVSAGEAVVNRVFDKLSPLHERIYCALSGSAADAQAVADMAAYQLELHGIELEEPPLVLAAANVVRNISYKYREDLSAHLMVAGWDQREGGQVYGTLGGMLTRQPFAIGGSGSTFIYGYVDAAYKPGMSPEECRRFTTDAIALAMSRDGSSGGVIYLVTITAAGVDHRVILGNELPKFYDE

[7] = target: T5, Proteasome subunit beta type-10 (Homo sapiens, UniProt P40306); assay: Inhibition of MECL1 in human MOLT4 cells by ELISA; format: cell-based
T5 sequence (P40306 whole entry): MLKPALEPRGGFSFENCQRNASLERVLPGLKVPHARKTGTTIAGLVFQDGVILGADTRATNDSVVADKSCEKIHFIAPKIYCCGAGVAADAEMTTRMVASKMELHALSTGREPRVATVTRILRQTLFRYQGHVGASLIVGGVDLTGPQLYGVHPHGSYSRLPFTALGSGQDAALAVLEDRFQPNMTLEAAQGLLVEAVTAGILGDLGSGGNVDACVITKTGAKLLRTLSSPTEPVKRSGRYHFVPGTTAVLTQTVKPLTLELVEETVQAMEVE

[8] = target: T6, Proteasome Macropain subunit MB1 (Homo sapiens, UniProt P28074); assay: Inhibition of 20S proteosome beta 5 in human MOLT4 cells by ELISA; format: cell-based
T6 sequence (P28074 whole entry): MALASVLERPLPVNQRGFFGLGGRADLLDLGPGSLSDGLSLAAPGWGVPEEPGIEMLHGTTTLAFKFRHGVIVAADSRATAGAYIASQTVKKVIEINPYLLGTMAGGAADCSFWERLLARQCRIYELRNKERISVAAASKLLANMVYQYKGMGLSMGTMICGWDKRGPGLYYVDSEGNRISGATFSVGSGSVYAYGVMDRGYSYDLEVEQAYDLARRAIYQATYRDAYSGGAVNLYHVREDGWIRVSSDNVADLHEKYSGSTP

[9] = target: T7, Proteasome subunit beta type-9 (Mus musculus, UniProt P28076); assay: Inhibition of LMP2 in mouse A20 cells by ELISA; format: cell-based; in short: as §1
T7 sequence (P28076 whole entry): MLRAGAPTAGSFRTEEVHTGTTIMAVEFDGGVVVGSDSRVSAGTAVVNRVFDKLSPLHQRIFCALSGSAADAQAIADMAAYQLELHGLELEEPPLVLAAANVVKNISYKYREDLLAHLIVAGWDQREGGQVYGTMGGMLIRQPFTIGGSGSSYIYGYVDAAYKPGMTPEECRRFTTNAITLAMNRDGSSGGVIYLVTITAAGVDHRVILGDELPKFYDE

[10] = target: T8, Proteasome subunit beta type-8 (Homo sapiens, UniProt P28062); assay: Inhibition of LMP7 in human MOLT4 cells by ELISA; format: cell-based
T8 sequence (P28062 whole entry): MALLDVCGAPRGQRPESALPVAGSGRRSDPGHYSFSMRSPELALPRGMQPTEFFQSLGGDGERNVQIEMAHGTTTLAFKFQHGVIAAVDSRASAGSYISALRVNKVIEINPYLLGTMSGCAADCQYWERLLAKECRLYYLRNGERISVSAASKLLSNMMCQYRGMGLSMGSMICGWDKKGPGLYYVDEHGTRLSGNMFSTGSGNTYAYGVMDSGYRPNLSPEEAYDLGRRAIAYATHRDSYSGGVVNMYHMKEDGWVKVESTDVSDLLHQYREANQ

[11] = Half life in Sprague-Dawley rat at 2 to 9 mg/kg, iv administered as bolus dose by LC/MS-MS analysis; format: ADME, organism-based; settings: in vivo
PBMC [12] = assay: Antiinflammatory activity in human PBMC assessed as reduction in LPS-stimulated TNF-alpha expression at 250 nM preincubated for 1 hr followed by LPS stimulation measured after 24 hrs by ELISA; format: functional, cell-based
In short: (§2)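 Cryopreserved healthy-donor PBMC in RPMI 1640 with 5% heat-inactivated FBS, 250 000 cells/well. Compound (0.1% DMSO final) for 1 h at 37 °C, 5% CO2, then 4 washes with medium. Stimulated with 1 μg/mL LPS for 24 h; supernatant TNFα, IL-6 and IL-12/23p40 by electrochemiluminescent immunoassay. Mean level relative to DMSO controls, n = 6.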

PBMC [13] = assay: Antiinflammatory activity in human PBMC assessed as reduction in anti-CD3/CD28 antibody-stimulated TNF-alpha expression at 250 nM preincubated for 1 hr followed by anti-CD3/CD28 antibody stimulation measured after 24 hrs by ELISA; format: functional, cell-based
In short: (§3)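 Healthy-donor PBMC, thawed from cryopreservation, 250 000 cells/well in RPMI 1640/5% FBS. Pretreated 1 h at 37 °C with compound alone or combined (0.1% DMSO final), washed 4 times, then stimulated 24 h with anti-CD3 and anti-CD28 antibodies. TNFα and IFNγ in supernatants by electrochemiluminescent ELISA; expressed relative to DMSO-treated controls (n = 6).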

PBMC [14] = assay: Antiinflammatory activity in human PBMC assessed as reduction in LPS-stimulated p40 subunit of […] expression at 250 nM preincubated for 1 hr followed by LPS stimulation measured after 24 hrs by ELISA; format: functional, cell-based; in short: as §2
PBMC [15] = assay: Antiinflammatory activity in human PBMC assessed as reduction in anti-CD3/CD28 antibody-stimulated IFN-gamma expression at 250 nM preincubated for 1 hr followed by anti-CD3/CD28 antibody stimulation measured after 24 hrs by ELISA; format: functional, cell-based; in short: as §3
[16] = target: T9, Proteasome subunit beta type-8 (Homo sapiens) (UniProt P28062); assay: Inhibition of LMP7 in human PBMC at 250 nM by ELISA
T9 sequence (whole entry): T8 sequence (P28062 whole entry)
In short: (§4)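 Cryopreserved healthy-donor human PBMC in RPMI 1640 with 5% heat-inactivated FBS, exposed to compound (0.1% DMSO final) for 1 h at 37 °C, 5% CO2, then washed. Subunit-specific active-site occupancy read by ProCISE: biotinylated active-site probe binding, denaturation, streptavidin capture, subunit-specific antibody and HRP chemiluminescence. Signal normalized to protein and expressed relative to DMSO controls.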

PBMC [17] = assay: Antiinflammatory activity in human PBMC assessed as reduction in LPS-stimulated IL-6 expression at 250 nM preincubated for 1 hr followed by LPS stimulation measured after 24 hrs by ELISA; format: functional, cell-based; in short: as §2
[18] = target: T10, Proteasome subunit beta type-9 (Homo sapiens) (UniProt P28065); assay: Inhibition of LMP2 in human PBMC at 250 nM by ELISA; in short: as §4
T10 sequence (whole entry): T4 sequence (P28065 whole entry)

Chain of Proteasome subunit beta type-2 (Q9R1P3 whole entry): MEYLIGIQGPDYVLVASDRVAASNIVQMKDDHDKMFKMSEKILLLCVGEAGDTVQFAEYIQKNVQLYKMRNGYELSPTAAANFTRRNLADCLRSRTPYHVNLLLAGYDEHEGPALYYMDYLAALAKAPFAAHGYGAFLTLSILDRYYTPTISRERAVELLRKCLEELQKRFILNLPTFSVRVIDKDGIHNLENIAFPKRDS

Row | IC50 [1] | solubility at 24 h [2] | IC50 [3] | IC50 [6] | IC50 [7] | IC50 [8] | IC50 [9] | IC50 [10] | SMILES | other results
1 | 6.81 µM | 979 µg/mL (≈ 1760 µM) | 0.556 µM |  |  |  |  |  | COc1ccc(C[C@H](NC(=O)[C@@H](C)NC(=O)[C@H]2CC[C@H](O)CC2)C(=O)N[C@@H](CC2CCC2)C(=O)[C@@]2(C)CO2)cc1 | 
2 | 0.038 µM |  | 0.056 µM | 0.415 µM | 0.097 µM | 0.039 µM | 0.415 µM | 0.049 µM | CC(C)C[C@H](NC(=O)CN1CCCCCC1)C(=O)N[C@@H](Cc1ccccc1)C(=O)N[C@@H](Cc1ccccc1)C(=O)[C@@]1(C)CO1 | IC50 [4]: 0.159 µM; IC50 [5]: 0.141 µM
3 | 0.118 µM | 12.1 µg/mL (≈ 21.5 µM) | 0.141 µM |  |  |  |  |  | COc1ccc(C[C@H](NC(=O)[C@@H](C)NC(=O)C2CCCCC2)C(=O)N[C@@H](Cc2ccccc2)C(=O)[C@@]2(C)CO2)cc1 | 
4 |  |  |  |  |  |  |  |  | CC(C)C[C@H](NC(=O)[C@H](CCc1ccccc1)NC(=O)CN1CCOCC1)C(=O)N[C@@H](Cc1ccccc1)C(=O)N[C@@H](CC(C)C)C(=O)[C@@]1(C)CO1 [CARFILZOMIB] | half-life [11]: < 15 min
5 | 0.694 µM | 2730 µg/mL (≈ 4790 µM) | 0.11 µM | 0.223 µM |  |  |  |  | COc1ccc(C[C@H](NC(=O)[C@H](C)NC(=O)CN2CCOCC2)C(=O)N[C@@H](CC2=CCCC2)C(=O)[C@@]2(C)CO2)cc1 | 
6 | 0.507 µM | 240 µg/mL (≈ 414 µM) | 0.262 µM | 3.53 µM | > 25 µM | 0.782 µM |  | 0.023 µM | COc1ccc(C[C@H](NC(=O)[C@@H](C)NC(=O)[C@H]2CC[C@H](O)CC2)C(=O)N[C@@H](Cc2ccccc2)C(=O)[C@@]2(C)CO2)cc1 | 
7 | 2.34 µM | 1.4 µg/mL (≈ 2.3 µM) | 0.764 µM |  |  | 3.62 µM |  | 0.076 µM | COc1ccc(C[C@H](NC(=O)[C@@H](C)NC(=O)C2=C(C)c3ccccc3C2)C(=O)N[C@@H](Cc2ccccc2)C(=O)[C@@]2(C)CO2)cc1 | 
8 | 1.36 µM | 0.75 µg/mL (≈ 1.21 µM) | 0.573 µM | 2.21 µM | > 25 µM | 1.67 µM | 4.78 µM | 0.039 µM | CC1=C(C(=O)N[C@H](C)C(=O)N[C@@H](Cc2c[nH]c3ccccc23)C(=O)N[C@@H](Cc2ccccc2)C(=O)[C@@]2(C)CO2)Cc2ccccc21 | 
9 | 0.047 µM | 1.85 µg/mL (≈ 2.99 µM) | 0.05 µM |  |  | 0.054 µM |  | 0.038 µM | CC1=C(C(=O)N[C@@H](C)C(=O)N[C@@H](Cc2c[nH]c3ccccc23)C(=O)N[C@@H](Cc2ccccc2)C(=O)[C@@]2(C)CO2)Cc2ccccc21 | 

Row | SMILES | IC50 [1] | solubility at 24 h [2] | IC50 [3] | IC50 [6] | IC50 [7] | IC50 [8] | IC50 [9] | IC50 [10] | other results
10 | COc1ccc(C[C@H](NC(=O)[C@H](C)NC(=O)CN2CCOCC2)C(=O)N[C@@H](Cc2ccccc2)C(=O)[C@@]2(C)CO2)cc1 | 0.401 µM | < 0.5 µg/mL | 0.098 µM |  |  |  | 0.328 µM |  | IC50 [4]: 0.699 µM; Activity (PBMC [12]): Active; Activity (PBMC [13]): Active; inhibition (PBMC [14]): Active; Activity (PBMC [15]): Active; inhibition [16]: Active; Activity (PBMC [17]): Active; inhibition [18]: Active
